Drawing on ChEMBL document CHEMBL5715941, “AZD1152, a selective inhibitor of Aurora B kinase, inhibits human tumor xenograft growth by inducing apoptosis” (Clin Cancer Res, 2007), this text covers inhibition in vivo and Activity for one compound.

Active and inactive are the calls of the source. The rule behind the calls is not given here. Some results are limits rather than exact numbers.

Assay [1] relates to A549. The experiment in a line: Antitumor activity against human A549 cells xenografted in immunodeficient Swiss athymic mouse assessed as inhibition of tumor volume at 150 mg/kg/day, sc for 48 hrs on days 13 to 15 and measured on day 29 relative to control. The class given is functional. The conditions noted are these: A549, 408 h, time 17 day. The gist of the method: (§1)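 Male Swiss athymic nude mice, 8-12 wk; tumor cells (1×10^6-1×10^7, 50:50 Matrigel) implanted s.c. on flank. Randomized (n = 8-11) at 0.2-0.5 cm3. AZD1152 in Tris buffer pH 9, or vehicle (0.3 mol/L Tris), by 48-h s.c. osmotic mini-pump infusion (two 24-h pumps in sequence). Caliper volumes up to 3×/week; growth inhibition from change in control vs treated volume; one-tailed t test.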
Background: A xenograft is tissue or cells of one species grown in another, often human tumour cells in immunodeficient mice.

Assay [2] has as its system SW-620. Briefly: Antitumor activity against human SW620 cells xenografted in immunodeficient Swiss athymic mouse assessed as maximum inhibition of tumor volume at 25 mg/kg/day, ip for 4 days on days 6 to 9 and measured on day 13 relative to control. As to conditions: SW-620, 192 h, time 8 day. The class given is functional. The essentials: (§2)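 Male Swiss nude mice bearing s.c. flank SW620 xenografts (cells in Matrigel), randomized (n = 8-11) at 0.2-0.3 cm3. AZD1152 in Tris buffer pH 9, or vehicle, given as a once-daily i.v. or i.p. bolus. Caliper volumes up to 3×/week; inhibition from change in control vs treated volume; one-tailed t test.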

Assay [3] concerns SW-620. The experiment in a line: Antitumor activity against human SW620 cells xenografted in immunodeficient Swiss athymic mouse assessed as inhibition of tumor volume at 25 mg/kg/day, sc for 48 hrs on days 7 to 9 and measured on day 23 relative to control. Type of assay: functional. As to conditions: SW-620, 408 h, time 17 day. The essentials:
as §1

In assay [4] the test system is SW-620. Briefly: Antitumor activity against human SW620 cells xenografted in immunodeficient Swiss athymic mouse assessed as inhibition of tumor volume at 25 mg/kg/day, iv for 3 days on days 6 to 8 and measured on day 24 relative to control. As to conditions: SW-620, 456 h, time 19 day. The class given is functional. The gist of the method:
as §2

The test system of assay [5] is SW-620. The experiment in a line: Antitumor activity against human SW620 cells xenografted in nude athymic rat assessed as myelosuppression at 25 mg/kg/day, iv for 4 consecutive days by flow cytometric analysis. The class given is functional, organism-based. As to conditions: time 4.0 day.
In assay [6] the test system is SW-620. The experiment in a line: Antitumor activity against human SW620 cells xenografted in immunodeficient Swiss athymic mouse assessed as inhibition of tumor volume at 25 mg/kg/day, ip for 4 days on days 6 to 9 and measured on day 24 relative to control. Type of assay: functional. The conditions noted are these: SW-620, 456 h, time 19 day. The essentials: as §2

The subject of assay [7] is SW-620. Briefly: Antitumor activity against human SW620 cells xenografted in immunodeficient Swiss athymic mouse assessed as maximum inhibition of tumor volume at 10 mg/kg/day, sc for 48 hrs on days 7 to 9 and measured on day 10 relative to control. Type of assay: functional. The conditions noted are these: SW-620, 96 h, time 4 day. The essentials:
as §1

Assay [8] has as its system SW-620. Briefly: Antitumor activity against human SW620 cells xenografted in nude athymic rat assessed as normal appearance in bone marrow at 25 mg/kg/day, iv for 4 consecutive days and measured on 9 day by H&E staining based immunohistochemistry analysis. The class given is functional, organism-based. The gist of the method: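 Nude rats bearing SW620 tumors were dosed i.v. with AZD1152 at 25 mg/kg/d or with vehicle on days 1-4. Subgroups (n = 3) were killed at set days. Tumor and bone marrow sections were H&E-stained and examined histologically.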

Assay [9] concerns SW-620. Briefly: Antitumor activity against human SW620 cells xenografted in Swiss nude mouse assessed as reduction in PhH3 at Ser10 residue at 70 mg/kg/day, sc over 48 hrs by immunohistochemistry analysis. Type of assay: functional, organism-based. The gist of the method:
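Male nude mice bearing SW620 tumors (n = 4/group) had 48-h s.c. mini-pump infusion of AZD1152 (70 mg/kg/d) or vehicle. Excised tumor sections were stained with H&E, or immunostained for PhH3 Ser10 with rabbit polyclonal antibody, HRP-polymer detection and hematoxylin counterstain.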

Assay [10] has as its system HL-60. Briefly: Antitumor activity against human HL-60 cells xenografted in immunodeficient Swiss athymic mouse assessed as inhibition of tumor volume at 150 mg/kg/day, sc for 48 hrs on days 16 to 18 and measured on day 35 relative to control. Type of assay: functional. The conditions noted are these: HL-60, 480 h, time 20 day. The essentials:
as §1

The subject of assay [11] is HL-60. The experiment in a line: Antitumor activity against human HL-60 cells xenografted in immunodeficient Swiss athymic mouse assessed as maximum inhibition of tumor volume at 150 mg/kg/day, sc for 48 hrs on days 16 to 18 and measured on day 18 relative to control. Type of assay: functional. As to conditions: HL-60, 72 h, time 3 day. The essentials:
as §1

Assay [12] concerns SW-620. The experiment in a line: Induction of polyploidy in human SW620 cells at 300 nmol/L incubated for 48 hrs by flow cytometry analysis. The class given is functional, cell-based. The gist of the method:
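SW620 cells were grown in L-15 with 10% heat-inactivated FCS at 37°C without CO2. They were exposed to AZD1152-HQPA for 0, 24 or 48 h, fixed in 70% ethanol at −20°C overnight, stained with propidium iodide (10 µg/mL) plus RNase (100 µg/mL), and DNA content was read by flow cytometry.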
On the technique in general: Flow cytometry measures light scatter and fluorescence of single cells or particles in a stream.

Assay [13] concerns SW-620. The experiment in a line: Antitumor activity against human SW620 cells xenografted in Swiss nude mouse assessed as reduction in proportion of PhH3-positive cells within the G2-M phase at 70 mg/kg/day, sc measured over 48 hrs by flow cytometry analysis. Type of assay: functional, organism-based. The gist of the method:
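Male nude mice with palpable s.c. SW620 tumors (n = 4/group) received AZD1152 (0.5-150 mg/kg/d) or vehicle by constant 48-h s.c. mini-pump infusion. Tumors were then excised, fixed and disaggregated. Flow cytometry with propidium iodide gave DNA content (2N, 4N, >4N), and rabbit anti-PhH3 with fluorescein anti-rabbit IgG gave PhH3-positive cells (%).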

Assay [14] relates to SW-620. The experiment in a line: Antitumor activity against human SW620 cells xenografted in nude athymic rat assessed as suppression in PhH3 at 25 mg/kg/day, iv for 4 consecutive days and measured during dosing period (days 1 to 4) by flow cytometry analysis relative to control. The conditions noted are these: time 1 to 4 day.
Another assay concerns COLO 205. The experiment in a line: Antitumor activity against human COLO 205 cells xenografted in immunodeficient Swiss athymic mouse assessed as inhibition of tumor volume at 150 mg/kg/day, sc for 48 hrs on days 5 to 7 and measured on day 21 relative to control. As to conditions: COLO 205, 408 h, time 17 day. Type of assay: functional. The essentials:
as §1

The test system of assay [15] is A549. Briefly: Antitumor activity against human A549 cells xenografted in immunodeficient Swiss athymic mouse assessed as inhibition of tumor volume at 25 mg/kg/day, sc for 48 hrs on days 13 to 15 and measured on day 29 relative to control. The conditions noted are these: A549, 408 h, time 17 day. The class given is functional. The gist of the method:
as §1

For assay [16], the system named is SW-620. Briefly: Antitumor activity against human SW620 cells xenografted in nude athymic rat assessed as tumor growth inhibition at 25 mg/kg/day, iv for 4 consecutive days and measured at 8 day relative to control. Type of assay: functional. As to conditions: SW-620, 192 h. The essentials:
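Male nude rats with established SW620 xenografts, randomized at 0.5-1 cm3, received vehicle or AZD1152 (25 mg/kg, in Tris pH 9) as a once-daily i.v. bolus for 4 consecutive days. Tumor volume was measured by caliper (n = 10); growth inhibition relative to vehicle.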

Assay [17] deals with SW-620. The experiment in a line: Antitumor activity against human SW620 cells xenografted in immunodeficient Swiss athymic mouse assessed as maximum inhibition of tumor volume at 25 mg/kg/day, sc for 48 hrs on days 7 to 9 and measured on day 14 relative to control. The class given is functional. As to conditions: SW-620, 192 h, time 8 day. The gist of the method:
as §1

One may read the inhibition in vivo as how much of the control response was suppressed. Regarding `CCN(CCCOc1ccc2c(Nc3cc(CC(=O)Nc4cccc(F)c4)[nH]n3)ncnc2c1)CCOP(=O)(O)O` [BARASERTIB], the inhibition in vivo at 150 mg/kg/day with A549 [1] was 69%; with HL-60 [10] it was greater than 100%; in the assay on HL-60 [11] it was greater than 100%; with COLO 205 it was 94%. Further, the inhibition in vivo at 25 mg/kg/day in the assay with SW-620 [2] worked out at 65%; in the assay with SW-620 [3], 49%; in the assay on SW-620 [4] it was 47%; with SW-620 [6], 54%; in the assay with A549 [15] it was 36%; in the assay with SW-620 [16] it was 93%. Also, in the assay on SW-620 [17], the inhibition in vivo at 25 mg/kg/day was 65%. The result with SW-620 [5], in the assay with SW-620 [9], in the assay on SW-620 [12] and in the assay on SW-620 [13] was Active. Also, the inhibition in vivo at 10 mg/kg/day in the assay on SW-620 [7] was 55%. Moreover, the outcome in the assay on SW-620 [8] was inactive. In addition, the Activity in the assay on SW-620 [14] was roughly 40%.
